Published values of several laboratories.
Each line is one published result; the experiments were not run side by side.
KCNH2: Voltage-gated inwardly rectifying potassium channel KCNH2 (KCNH2, Homo sapiens, UniProt Q12809)

N#C[C@@]1(n2ccc(N)nc2=O)O[C@H](CO)[C@@H](O)[C@H]1O — CC50 (Caco-2; cell growth or viability): > 100 µM
COc1ccc(F)cc1C(=O)NCc1ccc(-c2nn([C@@H](C)C(F)(F)F)c(N)c2C(N)=O)cc1 — Tmax (human, plasma; oral, 200 mg, single dose, fasted): 2.5 h
CO[C@H]1/C=C/O[C@@]2(C)Oc3c(C)c(O)c4c(O)c(c(/C=N/N5CCN(C6CCCC6)CC5)c(O)c4c3C2=O)NC(=O)/C(C)=C\C=C\[C@H](C)[C@H](O)[C@@H](C)[C@@H](O)[C@@H](C)[C@H](OC(C)=O)[C@@H]1C — MRT (male Sprague-Dawley rat, plasma; intravenous, 10 mg/kg, single dose): 24.4 h
O=c1nc(NO)ccn1[C@@H]1O[C@H](CO)[C@@H](O)[C@H]1O — CC50 (Caco-2; cell growth or viability): > 100 µM
CC(C)CC(=O)OC[C@H]1O[C@@](C#N)(c2ccc3c(N)ncnn23)[C@H](O)[C@@H]1O — inhibition (KCNH2; ligand displacement; 20 µM): -3%
Cc1[nH]c(C)c(S(=O)(=O)Nc2ccc(S(F)(F)(F)(F)F)cc2)c1C(=O)N1CCC(F)(F)C1 — IC50 (KCNH2; ion current, inhibitor, patch clamp): > 30 µM
Cc1cccc(C)c1NC(=O)C1CCCCN1 (centres unmarked) — inhibition (KCNH2; ion current, inhibitor, patch clamp; 100 µM): 19.4%
CC[C@H](C)CCCCC(=O)N[C@@H](CCN)C(=O)N[C@H](C(=O)N[C@@H](CCN)C(=O)N[C@H]1CCNC(=O)[C@H]([C@@H](C)O)NC(=O)[C@H](CCN)NC(=O)[C@H](CCN)NC(=O)[C@H](CC(C)C)NC(=O)[C@@H](CC(C)C)NC(=O)[C@H](CCN)NC1=O)[C@@H](C)O — MRT(0-inf) (male Sprague-Dawley rat, plasma; subcutaneous, 10 mg/kg): 4.88 h
